{"source": "ChEMBL document CHEMBL1153240", "about": "“Microwave assisted synthesis and in vitro cytotoxicities of substituted (Z)-2-amino-5-(1-benzyl-1H-indol-3-yl)methylene-1-methyl-1H-imidazol-4(5H)-ones against human tumor cell lines” (2010)", "format_in_all_cases": "functional", "key": {"[1]": {"tested_on": "CCRF-CEM", "experiment": "Cytotoxicity against human CCRF-CEM cells", "method_in_brief": "(§1)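 NCI 60-cell-line panel, five-dose response study. Effect is plotted against log10 drug concentration for each cell line. GI50 is the molar concentration giving a 50% reduction in net protein increase relative to control cells. LC50 is the concentration lethal to 50% of cells.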"}, "[2]": {"tested_on": "HL-60", "experiment": "Cytotoxicity against human HL60 cells", "method_in_brief": "as §1"}, "[3]": {"tested_on": "K562", "experiment": "Cytotoxicity against human K562 cells", "method_in_brief": "as §1"}, "[4]": {"tested_on": "MOLT-4", "experiment": "Cytotoxicity against human MOLT4 cells", "method_in_brief": "as §1"}, "[5]": {"experiment": "Cytotoxicity against human […] cells", "method_in_brief": "as §1"}, "[6]": {"tested_on": "SR", "experiment": "Cytotoxicity against human SR cells", "method_in_brief": "as §1"}, "[7]": {"tested_on": "A549", "experiment": "Cytotoxicity against human A549 cells", "method_in_brief": "as §1"}, "[8]": {"tested_on": "EKVX", "experiment": "Cytotoxicity against human EKVX cells", "method_in_brief": "as §1"}, "[9]": {"tested_on": "HOP-62", "experiment": "Cytotoxicity against human HOP62 cells", "method_in_brief": "as §1"}, "[10]": {"tested_on": "NCI-H226", "experiment": "Cytotoxicity against human NCI-H226 cells", "method_in_brief": "as §1"}, "[11]": {"tested_on": "NCI-H23", "experiment": "Cytotoxicity against human NCI-H23 cells", "method_in_brief": "as §1"}, "[12]": {"tested_on": "NCI-H322M", "experiment": "Cytotoxicity against human NCI-H322M cells", "method_in_brief": "as §1"}, "[13]": {"tested_on": "NCI-H460", "experiment": "Cytotoxicity against human NCI-H460 cells", "method_in_brief": "as §1"}, "[14]": {"tested_on": "NCI-H522", "experiment": "Cytotoxicity against human NCI-H522 cells", "method_in_brief": "as §1"}, "[15]": {"tested_on": "COLO 205", "experiment": "Cytotoxicity against human COLO205 cells", "method_in_brief": "(§2)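 NCI 60-cell-line panel, five-concentration dose-response. Cytotoxic effect was plotted against log10 drug concentration for each line. GI50 is the molar concentration giving a 50% reduction in net protein increase relative to control cells. LC50 is the concentration lethal to 50% of cells. Both were read from the curves.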"}, "[16]": {"tested_on": "HCC 2998", "experiment": "Cytotoxicity against human HCC2998 cells", "method_in_brief": "as §1"}, "[17]": {"tested_on": "HCT-116", "experiment": "Cytotoxicity against human HCT116 cells", "method_in_brief": "as §1"}, "[18]": {"tested_on": "HCT-15", "experiment": "Cytotoxicity against human HCT15 cells", "method_in_brief": "as §1"}, "[19]": {"tested_on": "HT-29", "experiment": "Cytotoxicity against human HT-29 cells", "method_in_brief": "as §2"}, "[20]": {"tested_on": "KM12", "experiment": "Cytotoxicity against human KM12 cells", "method_in_brief": "as §1"}, "[21]": {"tested_on": "SW-620", "experiment": "Cytotoxicity against human SW620 cells", "method_in_brief": "(§3)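 NCI 60 human tumor cell line panel, five-dose dose-response study. Cytotoxic effect was plotted against log10 drug concentration for each cell line. GI50 is the molar concentration giving 50% reduction in net protein increase versus control cells. LC50 is the concentration lethal to 50% of cells.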"}, "[22]": {"tested_on": "SF-539", "experiment": "Cytotoxicity against human SF539 cells", "method_in_brief": "as §1"}, "[23]": {"tested_on": "SNB-19", "experiment": "Cytotoxicity against human SNB19 cells", "method_in_brief": "as §1"}, "[24]": {"tested_on": "SNB-75", "experiment": "Cytotoxicity against human SNB75 cells", "method_in_brief": "as §1"}, "[25]": {"tested_on": "U-251", "experiment": "Cytotoxicity against human U251 cells", "method_in_brief": "as §3"}, "[26]": {"tested_on": "LOX IMVI", "experiment": "Cytotoxicity against human LOXIMVI cells", "method_in_brief": "as §1"}, "[27]": {"tested_on": "Malme-3M", "experiment": "Cytotoxicity against human MALME-3M cells", "method_in_brief": "as §1"}, "[28]": {"tested_on": "M14", "experiment": "Cytotoxicity against human M14 cells", "method_in_brief": "as §1"}, "[29]": {"tested_on": "MDA-MB-435", "experiment": "Cytotoxicity against human MDA-MB-435 cells", "method_in_brief": "as §2"}, "[30]": {"tested_on": "SK-MEL-2", "experiment": "Cytotoxicity against human SK-MEL-2 cells", "method_in_brief": "as §1"}, "[31]": {"conditions": "read-out: LC50 (the source's name)"}}}
{"smiles": "CN1C(N)=NC(=O)/C1=C/c1cn(Cc2ccccc2Br)c2ccccc12", "values": [{"measurement": "GI50", "setting": "[1]", "result": 2.54, "unit": "µM"}, {"measurement": "CC50", "setting": "[1]; [31]", "result": 36.2, "unit": "µM"}, {"measurement": "GI50", "setting": "[2]", "result": 1.85, "unit": "µM"}, {"measurement": "LC50", "setting": "[2]", "result": 21, "unit": "µM"}, {"measurement": "GI50", "setting": "[3]", "result": 2.45, "unit": "µM"}, {"measurement": "CC50", "setting": "[3]; [31]", "result": 77.4, "unit": "µM"}, {"measurement": "GI50", "setting": "[4]", "result": 4.57, "unit": "µM"}, {"measurement": "CC50", "setting": "[4]; [31]", "result": "> 100", "unit": "µM"}, {"measurement": "GI50", "setting": "[5]", "result": 1.19, "unit": "µM"}, {"measurement": "LC50 (concentration lethal to 50% of cells)", "setting": "[5]", "result": 65.9, "unit": "µM"}, {"measurement": "GI50", "setting": "[6]", "result": 1.96, "unit": "µM"}, {"measurement": "CC50", "setting": "[6]; [31]", "result": 72.7, "unit": "µM"}, {"measurement": "GI50", "setting": "[7]", "result": 28.7, "unit": "µM"}, {"measurement": "CC50", "setting": "[7]; [31]", "result": "> 100", "unit": "µM"}, {"measurement": "GI50", "setting": "[8]", "result": 58.1, "unit": "µM"}, {"measurement": "CC50", "setting": "[8]; [31]", "result": "> 100", "unit": "µM"}, {"measurement": "GI50", "setting": "[9]", "result": 8.78, "unit": "µM"}, {"measurement": "CC50", "setting": "[9]; [31]", "result": 51.2, "unit": "µM"}, {"measurement": "GI50", "setting": "[10]", "result": 1.37, "unit": "µM"}, {"measurement": "LC50", "setting": "[10]", "result": 69.9, "unit": "µM"}, {"measurement": "GI50", "setting": "[11]", "result": 8.07, "unit": "µM"}, {"measurement": "LC50 (concentration lethal to 50% of cells)", "setting": "[11]", "result": 54.8, "unit": "µM"}, {"measurement": "GI50", "setting": "[12]", "result": 11, "unit": "µM"}, {"measurement": "CC50", "setting": "[12]; [31]", "result": "> 100", "unit": "µM"}, {"measurement": "GI50", "setting": "[13]", "result": 3.95, "unit": "µM"}, {"measurement": "CC50", "setting": "[13]; [31]", "result": 56.8, "unit": "µM"}, {"measurement": "GI50", "setting": "[14]", "result": 5.38, "unit": "µM"}, {"measurement": "LC50", "setting": "[14]", "result": "> 100", "unit": "µM"}, {"measurement": "GI50", "setting": "[15]", "result": 2.21, "unit": "µM"}, {"measurement": "CC50", "setting": "[15]; [31]", "result": 12.3, "unit": "µM"}, {"measurement": "GI50", "setting": "[16]", "result": 6.95, "unit": "µM"}, {"measurement": "CC50", "setting": "[16]; [31]", "result": 47.2, "unit": "µM"}, {"measurement": "GI50", "setting": "[17]", "result": 2.42, "unit": "µM"}, {"measurement": "CC50", "setting": "[17]; [31]", "result": 30.9, "unit": "µM"}, {"measurement": "GI50", "setting": "[18]", "result": 19.8, "unit": "µM"}, {"measurement": "CC50", "setting": "[18]; [31]", "result": "> 100", "unit": "µM"}, {"measurement": "GI50", "setting": "[19]", "result": 2.18, "unit": "µM"}, {"measurement": "CC50", "setting": "[19]; [31]", "result": 6.94, "unit": "µM"}, {"measurement": "GI50", "setting": "[20]", "result": 5.71, "unit": "µM"}, {"measurement": "CC50", "setting": "[20]; [31]", "result": 50.8, "unit": "µM"}, {"measurement": "GI50", "setting": "[21]", "result": 3.68, "unit": "µM"}, {"measurement": "CC50", "setting": "[21]; [31]", "result": 43.3, "unit": "µM"}, {"measurement": "GI50", "setting": "[22]", "result": 1.73, "unit": "µM"}, {"measurement": "CC50", "setting": "[22]; [31]", "result": 6.94, "unit": "µM"}, {"measurement": "GI50", "setting": "[23]", "result": 4.5, "unit": "µM"}, {"measurement": "CC50", "setting": "[23]; [31]", "result": 43.8, "unit": "µM"}, {"measurement": "GI50", "setting": "[24]", "result": 1.58, "unit": "µM"}, {"measurement": "LC50 (concentration lethal to 50% of cells)", "setting": "[24]", "result": 18.6, "unit": "µM"}, {"measurement": "GI50", "setting": "[25]", "result": 3.01, "unit": "µM"}, {"measurement": "CC50", "setting": "[25]; [31]", "result": 66.2, "unit": "µM"}, {"measurement": "GI50", "setting": "[26]", "result": 1.97, "unit": "µM"}, {"measurement": "LC50", "setting": "[26]", "result": 9.37, "unit": "µM"}, {"measurement": "GI50", "setting": "[27]", "result": 3.3, "unit": "µM"}, {"measurement": "CC50", "setting": "[27]; [31]", "result": 73.8, "unit": "µM"}, {"measurement": "GI50", "setting": "[28]", "result": 4.46, "unit": "µM"}, {"measurement": "LC50", "setting": "[28]", "result": 47.8, "unit": "µM"}, {"measurement": "GI50", "setting": "[29]", "result": 4.97, "unit": "µM"}, {"measurement": "CC50", "setting": "[29]; [31]", "result": 68.6, "unit": "µM"}, {"measurement": "GI50", "setting": "[30]", "result": 5.73, "unit": "µM"}]}
